Sampled rows, rich in hits. Any-hit rate of the full collection: about 2.1%.
Dynein transport – dynein cargo transport inhibition | AID 1381 | 3617.4 mouse cells, GR-EGFP nuclear translocation imaging; test concentration mostly 20 µM; stimulated with dexamethasone, 1 µM; stronger effect = lower value | z-score, hits read low | 0.47% of 220,000 active;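 active = plate z-score of nuclear minus cytoplasmic receptor signal below a set negative limit, without overly bright fluorescence or cell loss, cut at about -3.5 in these data, passing the limit was not always enough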;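 note: z-score of nuclear minus cytoplasmic ring GR-EGFP intensity difference per well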
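Buffer or medium: tet-free medium with charcoal-stripped serum / Also added: dexamethasone agonist, 1.0 µM final, for 30 min / Timing: induction 48 h, compound 1 h, agonist 30 min / Measured by: high-content fluorescence imaging after fixation / Read-out: nuclear-to-cytoplasmic GR-EGFP distribution per well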
INS promoter inh – TRM-6 insulin promoter activity inhibition; TRM-6 cells, insulin promoter-eGFP reporter, imaging; reporter expression induced with tamoxifen; inhibition, % at 2 µM; 0.9% of 130,000 active;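 active = inhibition above the mean plus 3 SD, with well images judged a real hit on visual review, cut at about 60% in these data, passing the limit was not always enough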
PERK inhibitor – inhibitors of human PERK kinase; Q9NZJ5; CHO PERK-DD fusion, SEAP luminescence translation reporter; inhibition, % at 5.6 µM; 0.17% of 220,000 active; AID 1416;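 active = inhibition above the mean inhibition of all tested compounds plus 3 SD, set separately per screening campaign, cut at about 2.9% in these data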;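 note: PERK kinase domain activated by AP20187 dimerizer at 100 nM; 0% = DMSO with dimerizer and 100% = rapamycin at 8.4 µM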
Insulin prom up – MIN6 insulin promoter up-regulation | MIN6 insulin promoter-GFP reporter, high-content imaging; stronger effect = higher value | 0.3% of 190,000 active | z-score at 5 µM;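 active = z-score above 3 at 5 µM with at least 500 cells counted in the well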
Autophagy mod – autophagy modulation, high-content screen. MEF GFP-LC3 puncta imaging; test concentration mostly 10 µM. calls only at 10 µM (by protocol). 0.98% of 190,000 active;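 active = percentage of spot-positive cells more than 3 SD above its plate mean, without a fluorescence outlier flag or 80% toxicity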;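 note: spot-positive cell cutoff set from DMSO-treated cells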
Dynein confirm – dynein cargo transport inhibition, confirmation; shares compounds with Dynein transport; 3617.4 GR-EGFP nuclear translocation imaging, dexamethasone-induced; calls only at 20 µM; 69% of 1,000 active; AID 463116;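 active = inhibition of receptor movement into the nucleus at or above a set limit in both runs, with normal cell brightness and cell count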;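 note: dexamethasone at 1 µM final in well for 30 min; nuclear minus cytoplasmic GR-EGFP mean intensity difference in channel 2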
* marks the source's active call; other numbers are inactive results.

For CCc1ccc(S(=O)(=O)NC(=S)Nc2ccccc2)cc1 the results were Dynein transport -0.76, PERK inhibitor 1, Insulin prom up -0.12 and Autophagy mod inactive.
`COc1ccc2nc(NC(=O)c3cc(S(=O)(=O)N4CCOCC4)ccc3C)sc2c1` gave Dynein transport 0.77, INS promoter inh 31, PERK inhibitor -1 and Autophagy mod inactive.
CCCCOc1ccc(/C=C/C(=O)NC2=Nc3ccccc3NC(C)=C2C(=O)OCC)cc1OC was read as Dynein transport -1.3, PERK inhibitor 0, Insulin prom up -0.52 and Autophagy mod inactive.
COc1c2ccoc2nc2c(OC)c(OCC(OC(C)=O)C(C)(C)O)ccc12 (stereo not given) was read as Dynein transport -0.14, PERK inhibitor 1, Insulin prom up 0.26 and Autophagy mod inactive.
For CN(Cc1cn(-c2ccccc2)nc1-c1ccc(Cl)cc1)C(=O)CCC(=O)O the results were Dynein transport -0.9, INS promoter inh 15, PERK inhibitor -1, Insulin prom up -0.12 and Autophagy mod inactive.
Clc1ncnc2scc(C3COc4ccccc4O3)c12 (stereo not given) was read as Dynein transport -4.2*, INS promoter inh 12, PERK inhibitor 1, Autophagy mod inactive and Dynein confirm active.
`O=C(O)CC1CCC(=C(Cl)Cl)C1` (stereo not given) gave Dynein transport -4.8*, PERK inhibitor 1, Insulin prom up -0.25, Autophagy mod inactive and Dynein confirm inactive.
For Cc1nc(SC2CC(=O)N(c3ccccc3)C2=O)n[nH]1 (stereo not given) the results were Dynein transport -3.7*, PERK inhibitor 2, Insulin prom up 0.18, Autophagy mod active and Dynein confirm inactive.
`CC(=O)N(CCC(c1ccco1)C(C)C)Cc1ccc(Cl)cc1` (stereo not given) gave Dynein transport -4.7*, PERK inhibitor 0 and Dynein confirm inactive.
For O=C(Nc1ccc2c(c1)C(=O)NC2=O)c1ccc2ncsc2c1 the results were Dynein transport -0.41, INS promoter inh 32, PERK inhibitor 1, Insulin prom up 0.58 and Autophagy mod inactive.
`COC(CN1C(=O)C(O)=C(C(C)=O)C1c1ccccn1)OC` (stereo not given) gave Dynein transport 0.8, INS promoter inh 9, PERK inhibitor 0, Insulin prom up -0.37 and Autophagy mod inactive.
Screening Cc1ccc(S(=O)(=O)NC2OC(=O)C(Cl)=C2Cl)cc1 (stereo not given) returned Dynein transport -3.6*, INS promoter inh -12, PERK inhibitor 1, Insulin prom up -0.4, Autophagy mod inactive and Dynein confirm inactive.
For O=C(COC(=O)CSc1ccc2ccccc2c1Br)NC1CC1 the results were Dynein transport 0.97, PERK inhibitor 1, Insulin prom up 0.86 and Autophagy mod inactive.
CC1(C)C(=O)Nc2ccccc2N1C(=O)Cn1ncc(Cl)c(Cl)c1=O was read as Dynein transport -6.3*, PERK inhibitor 0, Insulin prom up -2.2 and Dynein confirm active.
`COC(=O)c1cc(=O)n(Cc2cccs2)c(=Nc2ccccc2)s1` gave Dynein transport -4.4*, PERK inhibitor 0, Insulin prom up 0.11 and Dynein confirm active.
For CN(C)CCCNC(=O)/C(=C\c1ccc(-c2ccc(Br)cc2)o1)NC(=O)c1ccccc1 the results were Dynein transport 0.83, INS promoter inh 0, PERK inhibitor 0 and Autophagy mod inactive.
For COC(=O)Nc1ccc(S(=O)(=O)Nc2ccc(C)cc2)cc1 the results were Dynein transport -0.59, INS promoter inh -3, PERK inhibitor 2, Insulin prom up -0.24 and Autophagy mod inactive.
For O=S(=O)(c1ccc(NC(=S)NCc2ccncc2)cc1)N1CCCCC1 the results were Dynein transport -0.8, PERK inhibitor 1 and Insulin prom up -0.07.
Screening CCCc1cc(=O)[nH]c(SCC(=O)NC(=O)OCC)n1 returned Dynein transport 0.16, INS promoter inh 27, PERK inhibitor 1, Insulin prom up 0.25 and Autophagy mod inactive.
For COc1cc(NC(=O)Cn2ncc(Cl)c(Cl)c2=O)c(C)cc1[N+](=O)[O-] the results were Dynein transport -3.8*, PERK inhibitor 0, Insulin prom up inconclusive, Autophagy mod active and Dynein confirm active.

Source: PubChem (several laboratories)
